# Measured values gathered from unrelated publications.
# Target: Broad substrate specificity ATP-binding cassette transporter ABCG2 (ABCG2, Homo sapiens, UniProt Q9UNQ0)
# Residues used in one study (Q9UNQ0 1-655): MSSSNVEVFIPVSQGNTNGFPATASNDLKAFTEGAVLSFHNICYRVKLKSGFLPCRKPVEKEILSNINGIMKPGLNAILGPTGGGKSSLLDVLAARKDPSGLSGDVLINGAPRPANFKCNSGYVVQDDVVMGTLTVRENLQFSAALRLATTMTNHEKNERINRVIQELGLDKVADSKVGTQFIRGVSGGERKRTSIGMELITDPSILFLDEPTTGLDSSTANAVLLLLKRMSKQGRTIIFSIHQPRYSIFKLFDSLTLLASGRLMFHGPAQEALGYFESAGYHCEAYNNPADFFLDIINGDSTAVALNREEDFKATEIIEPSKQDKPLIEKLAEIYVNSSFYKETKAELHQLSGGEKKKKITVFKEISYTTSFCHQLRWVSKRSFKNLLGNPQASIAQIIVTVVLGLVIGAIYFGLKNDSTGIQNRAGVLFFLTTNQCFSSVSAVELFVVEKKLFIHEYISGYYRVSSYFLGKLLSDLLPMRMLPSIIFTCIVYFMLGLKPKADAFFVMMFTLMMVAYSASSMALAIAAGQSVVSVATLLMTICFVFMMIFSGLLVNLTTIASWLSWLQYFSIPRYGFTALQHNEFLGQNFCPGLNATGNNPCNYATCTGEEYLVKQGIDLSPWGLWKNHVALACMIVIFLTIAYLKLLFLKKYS
Structure (SMILES),test,test system,conditions,measurement,value
C/C(O)=C(\C#N)C(=O)Nc1ccc(C(F)(F)F)cc1,,Caco-2,"1 µM, 2 h, pH 7.4",Papp A→B,5.51 ×10⁻⁶ cm/s
O=C(O)CSc1nnc(Br)n1-c1ccc(C2CC2)c2ccccc12,"transporter uptake, inhibitor",Caco-2,"3 µM, 2 h",inhibition,18%
C[C@@H](C(=O)N1Cc2c(-c3ccc(C(=O)N4CCCc5ccccc54)cc3)cnn2C[C@@H]1C)c1ccccc1,,"dog, MDCK-MDR1",,Papp B→A,13.3 ×10⁻⁶ cm/s
O=c1cc(-c2ccccc2)oc2cc(O)cc(O)c12,"transporter uptake, inhibitor",Caco-2,"100 µM, 2 h",inhibition,92%
CC(=O)c1cc(C(=O)N[C@@H](C)Cn2ccc(-c3ccc(C#N)c(Cl)c3)n2)[nH]n1,"transporter uptake, inhibitor",,cell membranes,Ki,0.56 µM
CC(C)[C@H]1Cn2ncc(-c3ccc(C(=O)N4CCCc5ccccc54)cc3)c2CN1C(=O)Cc1ccccc1,,"dog, MDCK-MDR1",,Papp B→A,11.9 ×10⁻⁶ cm/s
N#C/C(=C/c1cc(Cl)cc(Cl)c1)c1cccnc1,ligand displacement,,10 µM,inhibition,~55%
CN(C(=O)n1cnc(-c2ccc[n+]([O-])c2)c1)C1CCCCC1,"transporter uptake, inhibitor",MDCK-II,10 µg/mL,inhibition,13%
C=C[C@@H]1C[C@]1(NC(=O)[C@@H]1C[C@@H]2CN1C(=O)[C@H](C(C)(C)C)NC(=O)O[C@@H]1C[C@H]1CCCCCc1nc3ccc(OC)cc3nc1O2)C(=O)NS(=O)(=O)C1CC1,"transporter uptake, inhibitor",,cell membranes,Ki,4 µM
CN(CCC(=O)O)C(=O)c1ccc2c(c1)CC[C@@H]1[C@@H]2CC[C@]2(C)C(c3cncc(F)c3)=CC[C@@H]12,"transporter uptake, inhibitor",,,IC50,7.6 µM
